The record followed here is ChEMBL document CHEMBL4033653, “Effect of 1,2,3-triazole salts, non-classical bioisosteres of miltefosine, on Leishmania amazonensis” (Bioorg Med Chem, 2017).

The subject of series [1] is Leishmania amazonensis. The series is described as follows: Antileishmanial activity against Leishmania amazonensis IFLA/BR/1967/PH8 promastigotes after 72 hrs by MTT assay. The format is functional. Background: Tetrazolium assays rely on reduction of a dye to a coloured formazan, in cell work by metabolically active cells.
In series [2] the test system is Leishmania amazonensis. Kind of series: Antileishmanial activity against Leishmania amazonensis WHOM/BR/75/Josefa amastigotes transfected with green fluorescent protein infected in murine macrophages after 72 hrs by fluorometric analysis. The format is functional. Summed up: (§1)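 Infected murine macrophages treated 0.78-100.0 µM for 72 h; fluorescence read at 540/600 nm for RFP parasites (PH8) and 485/528 nm for GFP parasites (Josefa strain); IC50 from three independent experiments in duplicate.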

In series [3] the test system is Leishmania amazonensis. Kind of series: Induction of apoptosis in Leishmania amazonensis IFLA/BR/1967/PH8 promastigotes assessed as early apoptotic population at 44 uM after 24 hrs by Annexin V-FITC/PI staining based flow cytometric analysis (reference value: 5.29%). The format is functional. A digest of the protocol: (§2)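 Exponential-phase WT promastigotes (1x10^7 cells/mL) cultured 24 h at 25 °C; stained annexin V-FITC plus PI, flow cytometry with 10,000 events gated on parasites; quadrant percentages; three independent experiments.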
In general terms: Flow cytometry measures light scatter and fluorescence of single cells or particles in a stream.

Series [4] can be described thus: Selectivity index, ratio of CC50 for mouse peritoneal macrophages to IC50 for Leishmania amazonensis IFLA/BR/1967/PH8 amastigotes. Summed up: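 SI = CC50 for mouse peritoneal macrophages / amastigote IC50. […] IC50: WT-infected macrophages treated with 0.78–100.0 µM in sterile water; burden scored by counting amastigotes and infected/uninfected cells in at least 200 macrophages. Three experiments in duplicate.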

Series [5] can be described thus: Selectivity index, ratio of CC50 for mouse peritoneal macrophages to IC50 for Leishmania amazonensis WHOM/BR/75/Josefa amastigotes transfected with green fluorescent protein. A digest of the protocol: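 SI = CC50 for mouse peritoneal macrophages / GFP amastigote IC50. […] IC50: macrophages infected with GFP-expressing Josefa-strain parasites, treated with 0.78–100.0 µM for 72 h; fluorescence read at 485 nm excitation/528 nm emission. Three experiments in duplicate.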

The subject of series [6] is Leishmania amazonensis. Kind of series: Antileishmanial activity against Leishmania amazonensis IFLA/BR/1967/PH8 amastigotes infected in murine macrophages after 72 hrs by fluorometric analysis. In kind it is functional. The conditions noted are these: IFLA/BR/1967/PH8, 72 h.
The test system of series [7] is Leishmania amazonensis. The series is described as follows: Induction of apoptosis in Leishmania amazonensis IFLA/BR/1967/PH8 promastigotes assessed as late apoptotic population at 44 uM after 24 hrs by Annexin V-FITC/PI staining based flow cytometric analysis (reference value: 2.62%). In kind it is functional. Summed up:
as §2

Series [8] concerns Leishmania amazonensis. Kind of series: Induction of DNA damage in Leishmania amazonensis IFLA/BR/1967/PH8 promastigotes at 22 uM after 24 hrs by TUNEL assay. In kind it is functional. A digest of the protocol: (§3)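 Exponential-phase WT promastigotes (1x10^7 cells/mL) cultured 24 h at 25 °C; DNA fragmentation detected by TUNEL with DAPI counterstain, fluorescence microscopy at 100X.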

For series [9], the system named is Leishmania amazonensis. The series is described as follows: Antileishmanial activity against Leishmania amazonensis IFLA/BR/1967/PH8 promastigotes transfected with red fluorescent protein after 72 hrs by MTT assay. The format is functional. The conditions noted are these: IFLA/BR/1967/PH8, 72 h.
Series [10] concerns Leishmania amazonensis. Kind of series: Antileishmanial activity against Leishmania amazonensis IFLA/BR/1967/PH8 amastigotes transfected with red fluorescent protein infected in murine macrophages after 72 hrs by fluorometric analysis. The format is functional. The conditions noted are these: IFLA/BR/1967/PH8, 72 h. Summed up:
as §1

The test system of series [11] is Leishmania amazonensis. The series is described as follows: Induction of ROS accumulation in Leishmania amazonensis IFLA/BR/1967/PH8 promastigotes at 22 uM after 72 hrs by H2DCFDA staining-based fluorometric analysis relative to control. In kind it is functional. Summed up: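 WT exponential-phase promastigotes treated at 25 °C; adjusted to 2x10^7 cells in PBS, loaded with H2DCFDA 30 min dark at room temperature; fluorescence 485/528 nm versus untreated; three independent experiments.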

A short description of series [12]: (§4) Cytotoxicity against mouse peritoneal macrophages after 72 hrs by MTT assay. The format is cell-based, Peritoneal macrophage. The conditions noted are these: peritoneal macrophages.
A short description of series [13]: Selectivity index, ratio of CC50 for mouse peritoneal macrophages to IC50 for Leishmania amazonensis IFLA/BR/1967/PH8 amastigotes transfected with red fluorescent protein. A digest of the protocol:
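SI = CC50 for mouse peritoneal macrophages / RFP amastigote IC50. […] IC50: macrophages infected with RFP-expressing PH8 parasites, treated with 0.78–100.0 µM for 72 h; fluorescence read at 540 nm excitation/600 nm emission. Three experiments in duplicate.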

Series [14] deals with Leishmania amazonensis. The series is described as follows: Antileishmanial activity against Leishmania amazonensis WHOM/BR/75/Josefa promastigotes transfected with green fluorescent protein after 72 hrs by MTT assay. The format is functional.
Series [15] deals with Leishmania amazonensis. The series is described as follows: Induction of apoptosis in Leishmania amazonensis IFLA/BR/1967/PH8 promastigotes assessed as necrotic population at 44 uM after 24 hrs by Annexin V-FITC/PI staining based flow cytometric analysis (reference value: 0.03%). The format is functional. Summed up: as §2
Series [16] relates to Leishmania amazonensis. The series is described as follows: Induction of autophagy in Leishmania amazonensis IFLA/BR/1967/PH8 promastigotes at 2.5 to 10 uM after 24 hrs by MDC staining-based fluorometric analysis. In kind it is functional. A digest of the protocol: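 Exponential WT promastigotes (1x10^7 cells/mL) treated 24 h at 25 °C; washed, adjusted to 10x10^6 cells/mL, 100 µM monodansylcadaverine 1 h dark at 25 °C; fluorescence 335/460 nm versus untreated; three independent experiments.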

Series [17] has as its system Leishmania amazonensis. The series is described as follows: Induction of DNA damage in Leishmania amazonensis IFLA/BR/1967/PH8 promastigotes at 5 to 10 uM after 24 hrs by TUNEL assay. The format is functional. A digest of the protocol:
as §3

For series [18], the system named is Leishmania amazonensis. The series is described as follows: Induction of lipid inclusions in Leishmania amazonensis IFLA/BR/1967/PH8 promastigotes at 2.5 uM after 24 hrs by Nile Red satining-based spectrofluorometric analysis. The format is functional. Summed up:
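WT (PH8) promastigotes at 1x10^7 cells/mL in exponential phase, cultured 24 h at 25 °C with or without 2.5–20.0 µM. Parasites incubated with Nile Red, then fluorescence measured spectrofluorometrically. Reported as arbitrary fluorescence units versus untreated parasites, mean of three experiments run in triplicate.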

For series [19], the system named is Leishmania amazonensis. The series is described as follows: Induction of lipid inclusions in Leishmania amazonensis IFLA/BR/1967/PH8 promastigotes at 5 uM after 24 hrs by Nile Red satining-based spectrofluorometric analysis. In kind it is functional. A digest of the protocol: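 WT exponential-phase promastigotes (1x10^7 cells/mL) cultured 24 h at 25 °C, stained with Nile Red, fluorescence read spectrofluorometrically versus untreated; three experiments in triplicate.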

For series [20], the system named is Leishmania amazonensis. The series is described as follows: Induction of plasma membrane permeability in Leishmania amazonensis IFLA/BR/1967/PH8 promastigotes form assessed as increase in fluorescence intensity at 2.5 to 10 uM after 24 hrs by PI staining-based spectrofluorometric analysis. The format is functional. Summed up:
(§5)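 Exponential WT promastigotes (1x10^7 cells/mL) treated 24 h at 25 °C; washed, PI 1.0 µg/mL 15 min dark at room temperature; fluorescence 540/600 nm as % increase over untreated; heat-killed cells (65 °C, 10 min) as positive control; three independent experiments.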

For series [21], the system named is Leishmania amazonensis. Kind of series: Induction of morphological changes in Leishmania amazonensis IFLA/BR/1967/PH8 promastigotes assessed as rounded cell body at 2.5 to 20 uM after 24 hrs by Giemsa staining-based microscopic analysis. The format is functional. Summed up: (§6)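 Exponential-phase promastigotes (1x10^7 cells/mL) treated 24 h at 25 °C; harvested, resuspended in PBS, smeared, ethanol-fixed, Giemsa-stained and examined by light microscopy.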

Series [22] deals with Leishmania amazonensis. Kind of series: Induction of morphological changes in Leishmania amazonensis IFLA/BR/1967/PH8 promastigotes assessed as altered parasite shape at 2.5 to 20 uM after 24 hrs by Giemsa staining-based microscopic analysis. The format is functional. Summed up:
as §6

Series [23] concerns Leishmania amazonensis. The series is described as follows: Antileishmanial activity against Leishmania amazonensis IFLA/BR/1967/PH8 promastigotes at 2.5 to 20 uM incubated for 72 hrs followed by compound washout measured after 72 hrs by Neubauer chamber method. In kind it is functional. A digest of the protocol: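 WT promastigotes exposed 72 h at 25 °C and counted; centrifuged, washed twice in PBS, adjusted to 10x10^6 cells/mL in drug-free Warren's medium + 10% serum; after 72 h at 25 °C viable cells counted in Neubauer chamber; three independent experiments in duplicate.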

In series [24] the test system is Leishmania amazonensis. Kind of series: Induction of plasma membrane permeability in Leishmania amazonensis IFLA/BR/1967/PH8 promastigotes form assessed as increase in fluorescence intensity at 20 uM after 24 hrs by PI staining-based spectrofluorometric analysis. The format is functional. Summed up:
as §5

Series [25] relates to Leishmania amazonensis. The series is described as follows: Induction of morphological changes in Leishmania amazonensis IFLA/BR/1967/PH8 promastigotes assessed as parasite size reduction at 2.5 to 20 uM after 24 hrs by Giemsa staining-based microscopic analysis. The format is functional. Summed up:
as §6

For the next series, the system named is Peritoneal macrophage. The description is as §4. The format is cell-based. The conditions noted are these: peritoneal macrophage, 72 h.
[26] abbreviates: Leishmania amazonensis, IFLA/BR/1967/PH8, 72 h.

Calls of active or inactive are those of the source. The calls are words filed in the database; no cut-off is given here.

Usually IC50 stands for the midpoint of a concentration-inhibition curve. A higher IC50 goes with a need for much substance. For orientation: CC50 means the concentration at which the toxic effect on the cells reaches its halfway point. Low values mean greater toxicity to the cells, high ones lower toxicity to the cells.

On to `CCCCn1cc(CO)[n+](CCC)n1`, for which, in the series on Leishmania amazonensis [1] (setting [26]), the IC50 was > 100 µM.
In the case of `CCCCCCCCCCCCCCCCOP(=O)([O-])OCC[N+](C)(C)C` [MILTEFOSINE], the concentration for half-maximal inhibition (IC50) in the series with Leishmania amazonensis [2] worked out at 6.6 µM; in the series with Leishmania amazonensis [1] (setting [26]) it was 22 µM; in the series with Leishmania amazonensis [6] it was 4.2 µM; with Leishmania amazonensis [9] it was 18.9 µM; with Leishmania amazonensis [10], 12.7 µM; in the series on Leishmania amazonensis [14] it was 13.2 µM. Further, the Activity in the series with Leishmania amazonensis [3] was found to be 53.22%; in the series with Leishmania amazonensis [7] it was 12.23%; in the series with Leishmania amazonensis [11], 66.7%; in the series with Leishmania amazonensis [15], 7.15%. For the same compound, the entries for the “Ratio CC50/IC50” value in series [4], in series [5] and in [13] were 34.2, 21.7 and 11.3, respectively. Also, in the series with Leishmania amazonensis [8], the result was Active. Besides, it took 144 µM to reach half-maximal cytotoxicity in series [12] (CC50 at 72 h).
For `CCCCCCCCCCn1cc(CO)[n+](C)n1` [listing 1 of 2 here], the outcome in the series on Leishmania amazonensis [16], in the series with Leishmania amazonensis [18], in the series on Leishmania amazonensis [19] and in the series on Leishmania amazonensis [20] was inactive. For the same compound, the result in the series on Leishmania amazonensis [17], in the series with Leishmania amazonensis [21], with Leishmania amazonensis [22], in the series on Leishmania amazonensis [23], in the series with Leishmania amazonensis [24] and in the series on Leishmania amazonensis [25] was Active.
Consider `CCCCCCCCCCn1cc(CO)[n+](CCC)n1` [listing 1 of 2 here], for which the IC50 with Leishmania amazonensis [1] (setting [26]) stood at 0.73 µM. Further, in the series with Peritoneal macrophage, the CC50 was 4.6 µM.
`CCCCCCCCCCn1cc(CO)[n+](C)n1` [listing 2 of 2 here]: in the series on Leishmania amazonensis [1], the IC50 came out at 14.3 µM.
Consider `CCCCn1cc(CO)[n+](C)n1`, for which the IC50 in the series on Leishmania amazonensis [1] (setting [26]) is > 100 µM.
On to `CCCCCCCCCCn1cc(CO)[n+](CCC)n1` [listing 2 of 2 here], for which half-maximal inhibition in the series on Leishmania amazonensis [1] (IC50) was put at 0.7 µM. In addition, it took 3.9 µM to reach half-maximal cytotoxicity with Peritoneal macrophage (CC50).
On to `CCCCCCn1cc(CO)[n+](C)n1`, for which the IC50 with Leishmania amazonensis [1] (setting [26]) was > 100 µM.
On the same count and under the same terms, under `CCCCCCn1cc(CO)[n+](CCC)n1` stands > 100 µM.
